Data: ChEMBL document CHEMBL2169806, “Design, synthesis, and pharmacological evaluation of N-acylhydrazones and novel conformationally constrained compounds as selective and potent orally active phosphodiesterase-4 inhibitors” (J Med Chem, 2012)

Columns and labels:
Bos taurus [1] = species: Bos taurus; test: Inhibition of bovine PDE4 using [3H]cAMP as substrate at 10 uM
Method in brief: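 Enzyme was PDE4 isolated from the media layer of bovine aorta, run in the two-step activity assay at 1 μM cAMP.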

[2] = target: 3',5'-cyclic-AMP phosphodiesterase 4B (Homo sapiens, UniProt Q07343); test: Inhibition of human recombinant PDE4B
[3] = target: 3',5'-cyclic-AMP phosphodiesterase 4C (Homo sapiens, UniProt Q08493); test: Inhibition of human recombinant PDE4C
[4] = target: 3',5'-cyclic-AMP phosphodiesterase 4A (Homo sapiens, UniProt P27815); test: Inhibition of human recombinant PDE4A
[5] = target: 3',5'-cyclic-AMP phosphodiesterase 4D (Homo sapiens, UniProt Q08499); test: Inhibition of human recombinant PDE4D
PBMC [6] = test: Antiinflammatory activity in human PBMC assessed as inhibition of LPS-induced TNFalpha production after 24 hrs by ELISA; format: functional, cell-based
PBMC [7] = test: Antiinflammatory activity in human PBMC assessed as inhibition of LPS-induced TNFalpha production at 10 uM after 24 hrs by ELISA relative to control; format: functional
[8] = Inhibition of bovine PDE3 using [3H]cAMP as substrate; set-up: species or system Bos taurus
Mus musculus [9] = test: Antiinflammatory activity in A/J mouse assessed as inhibition of leukocyte accumulation in bronchoalveolar space at 100 umol/kg, po administered 1 hr prior to LPS-challenge measured after 18 hrs relative to vehicle-treated control; format: functional; settings: Lung
Mus musculus [10] = test: Antiinflammatory activity in A/J mouse assessed as inhibition of neutrophil accumulation in bronchoalveolar space at 100 umol/kg, po administered 1 hr prior to LPS-challenge measured after 18 hrs relative to vehicle-treated control; format: functional; settings: Lung
Mus musculus [11] = test: Antiinflammatory activity in A/J mouse assessed as inhibition of LPS-induced airway elastance provoked by methacholine at 100 umol/kg, po administered 1 hr prior to LPS-challenge measured after 18 hrs relative to vehicle-treated control; format: functional
Bos taurus [12] = species: Bos taurus; test: Inhibition of bovine PDE5 using […] as substrate at 10 uM
Mus musculus [13] = test: Antiinflammatory activity in A/J mouse lung assessed as inhibition of LPS-induced IL6 production at 100 umol/kg, po administered 1 hr prior to LPS-challenge measured after 18 hrs relative to vehicle-treated control; format: functional
Mus musculus [14] = test: Antiinflammatory activity in A/J mouse assessed as inhibition of LPS-induced airway resistance provoked by methacholine at 100 umol/kg, po administered 1 hr prior to LPS-challenge measured after 18 hrs relative to vehicle-treated control; format: functional
Mus musculus [15] = test: Antiinflammatory activity in A/J mouse lung assessed as inhibition of LPS-induced TNFalpha production at 100 umol/kg, po administered 1 hr prior to LPS-challenge measured after 18 hrs relative to vehicle-treated control; format: functional
[16] = target: cGMP-dependent 3',5'-cyclic phosphodiesterase (Homo sapiens, UniProt O00408); test: Inhibition of human PDE2 using [3H]cAMP as substrate at 10 uM
Mus musculus [17] = test: Proemetic activity in A/J mouse assessed as reversal of xylazine/katamine-induced anesthesia at 30 to 200 umol/kg, sc administered 30 mins prior xylazine/ketamine-administration; format: ADME, organism-based; settings: in vivo, 0.5 h
[18] = Inhibition of bovine PDE4 using [3H]cAMP as substrate; set-up: species or system Bos taurus
[19] = Inhibition of PDE6
Bos taurus [20] = species: Bos taurus; test: Inhibition of bovine PDE1 using [3H]cAMP as substrate at 10 uM
Mus musculus [21] = test: Antiinflammatory activity in A/J mouse assessed as inhibition of neutrophil accumulation in bronchoalveolar space at 3 mg/kg, po administered 1 hr prior to LPS-challenge measured after 18 hrs relative to vehicle-treated control; format: functional; settings: Lung
Mus musculus [22] = test: Antiinflammatory activity in A/J mouse assessed as inhibition of LPS-induced airway resistance provoked by methacholine at 3 mg/kg, po administered 1 hr prior to LPS-challenge measured after 18 hrs relative to vehicle-treated control; format: functional
Mus musculus [23] = test: Antiinflammatory activity in A/J mouse assessed as inhibition of LPS-induced airway elastance provoked by methacholine at 3 mg/kg, po administered 1 hr prior to LPS-challenge measured after 18 hrs relative to vehicle-treated control; format: functional
[24] = Inhibition of PDE6 at 10 uM
Bos taurus [25] = species: Bos taurus; test: Inhibition of bovine PDE3 using [3H]cAMP as substrate at 10 uM

Sequence of cGMP-dependent 3',5'-cyclic phosphodiesterase (O00408 whole entry): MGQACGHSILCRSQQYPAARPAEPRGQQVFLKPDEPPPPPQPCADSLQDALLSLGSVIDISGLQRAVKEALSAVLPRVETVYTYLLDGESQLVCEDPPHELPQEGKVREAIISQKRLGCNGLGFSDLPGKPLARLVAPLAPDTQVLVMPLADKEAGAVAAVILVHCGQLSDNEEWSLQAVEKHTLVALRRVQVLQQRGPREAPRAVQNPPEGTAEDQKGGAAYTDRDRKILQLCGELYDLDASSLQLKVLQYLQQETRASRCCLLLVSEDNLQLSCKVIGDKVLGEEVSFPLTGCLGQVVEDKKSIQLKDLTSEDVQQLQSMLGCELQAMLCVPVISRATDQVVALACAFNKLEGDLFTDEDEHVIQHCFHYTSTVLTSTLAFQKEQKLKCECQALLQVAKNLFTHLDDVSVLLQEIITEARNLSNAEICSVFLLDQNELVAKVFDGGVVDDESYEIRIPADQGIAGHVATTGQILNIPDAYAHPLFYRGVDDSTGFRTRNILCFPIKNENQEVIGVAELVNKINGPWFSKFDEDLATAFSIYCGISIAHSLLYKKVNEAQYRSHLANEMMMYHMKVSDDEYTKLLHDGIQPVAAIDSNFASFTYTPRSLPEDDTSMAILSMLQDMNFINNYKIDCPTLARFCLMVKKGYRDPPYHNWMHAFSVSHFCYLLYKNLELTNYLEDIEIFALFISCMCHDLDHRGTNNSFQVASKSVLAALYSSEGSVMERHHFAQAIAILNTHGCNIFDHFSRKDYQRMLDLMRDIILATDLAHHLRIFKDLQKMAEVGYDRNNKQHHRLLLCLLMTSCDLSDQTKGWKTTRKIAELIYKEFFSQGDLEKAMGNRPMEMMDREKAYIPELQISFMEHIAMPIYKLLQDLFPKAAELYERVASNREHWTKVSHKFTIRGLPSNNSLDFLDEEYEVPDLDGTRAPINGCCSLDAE
Sequence of 3',5'-cyclic-AMP phosphodiesterase 4D (Q08499 whole entry): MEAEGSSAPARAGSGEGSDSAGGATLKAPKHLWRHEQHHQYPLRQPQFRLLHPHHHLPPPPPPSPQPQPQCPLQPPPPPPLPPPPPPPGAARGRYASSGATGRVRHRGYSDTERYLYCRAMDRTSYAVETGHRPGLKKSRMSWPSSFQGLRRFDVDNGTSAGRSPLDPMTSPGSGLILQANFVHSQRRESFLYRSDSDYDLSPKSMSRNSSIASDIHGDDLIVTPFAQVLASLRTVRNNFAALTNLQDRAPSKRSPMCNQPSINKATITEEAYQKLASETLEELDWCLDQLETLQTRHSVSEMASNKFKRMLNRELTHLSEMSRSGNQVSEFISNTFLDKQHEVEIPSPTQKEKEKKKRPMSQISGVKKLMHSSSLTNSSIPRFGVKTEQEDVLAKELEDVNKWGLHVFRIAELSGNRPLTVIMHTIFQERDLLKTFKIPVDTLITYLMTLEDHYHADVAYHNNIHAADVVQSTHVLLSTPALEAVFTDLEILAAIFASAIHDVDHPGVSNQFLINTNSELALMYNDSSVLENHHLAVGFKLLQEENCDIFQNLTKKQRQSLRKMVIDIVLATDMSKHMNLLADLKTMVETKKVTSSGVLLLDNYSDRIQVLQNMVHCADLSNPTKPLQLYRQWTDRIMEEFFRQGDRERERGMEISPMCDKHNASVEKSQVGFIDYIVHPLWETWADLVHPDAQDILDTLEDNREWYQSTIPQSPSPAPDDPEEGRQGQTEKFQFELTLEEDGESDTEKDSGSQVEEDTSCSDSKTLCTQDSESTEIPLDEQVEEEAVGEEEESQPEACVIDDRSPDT
Sequence of 3',5'-cyclic-AMP phosphodiesterase 4C (Q08493 whole entry): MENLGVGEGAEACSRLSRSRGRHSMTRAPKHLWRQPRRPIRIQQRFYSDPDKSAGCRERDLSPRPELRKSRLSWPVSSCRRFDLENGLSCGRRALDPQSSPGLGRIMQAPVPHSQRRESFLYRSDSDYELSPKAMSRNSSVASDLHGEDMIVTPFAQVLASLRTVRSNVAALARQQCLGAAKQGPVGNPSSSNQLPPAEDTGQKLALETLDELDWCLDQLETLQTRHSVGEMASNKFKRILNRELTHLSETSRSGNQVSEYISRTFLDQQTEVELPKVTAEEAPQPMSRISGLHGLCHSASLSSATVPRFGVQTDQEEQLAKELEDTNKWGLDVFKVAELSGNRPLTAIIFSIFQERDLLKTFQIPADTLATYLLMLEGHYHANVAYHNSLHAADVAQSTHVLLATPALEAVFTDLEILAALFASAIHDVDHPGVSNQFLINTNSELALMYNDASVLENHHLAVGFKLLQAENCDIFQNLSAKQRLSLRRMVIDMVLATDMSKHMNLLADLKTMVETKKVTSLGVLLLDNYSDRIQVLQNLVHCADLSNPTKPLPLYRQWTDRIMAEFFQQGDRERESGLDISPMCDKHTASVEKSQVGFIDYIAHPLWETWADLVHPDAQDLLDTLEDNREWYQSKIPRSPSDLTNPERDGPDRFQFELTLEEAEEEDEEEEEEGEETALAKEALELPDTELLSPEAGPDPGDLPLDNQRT
Sequence of 3',5'-cyclic-AMP phosphodiesterase 4A (P27815 whole entry): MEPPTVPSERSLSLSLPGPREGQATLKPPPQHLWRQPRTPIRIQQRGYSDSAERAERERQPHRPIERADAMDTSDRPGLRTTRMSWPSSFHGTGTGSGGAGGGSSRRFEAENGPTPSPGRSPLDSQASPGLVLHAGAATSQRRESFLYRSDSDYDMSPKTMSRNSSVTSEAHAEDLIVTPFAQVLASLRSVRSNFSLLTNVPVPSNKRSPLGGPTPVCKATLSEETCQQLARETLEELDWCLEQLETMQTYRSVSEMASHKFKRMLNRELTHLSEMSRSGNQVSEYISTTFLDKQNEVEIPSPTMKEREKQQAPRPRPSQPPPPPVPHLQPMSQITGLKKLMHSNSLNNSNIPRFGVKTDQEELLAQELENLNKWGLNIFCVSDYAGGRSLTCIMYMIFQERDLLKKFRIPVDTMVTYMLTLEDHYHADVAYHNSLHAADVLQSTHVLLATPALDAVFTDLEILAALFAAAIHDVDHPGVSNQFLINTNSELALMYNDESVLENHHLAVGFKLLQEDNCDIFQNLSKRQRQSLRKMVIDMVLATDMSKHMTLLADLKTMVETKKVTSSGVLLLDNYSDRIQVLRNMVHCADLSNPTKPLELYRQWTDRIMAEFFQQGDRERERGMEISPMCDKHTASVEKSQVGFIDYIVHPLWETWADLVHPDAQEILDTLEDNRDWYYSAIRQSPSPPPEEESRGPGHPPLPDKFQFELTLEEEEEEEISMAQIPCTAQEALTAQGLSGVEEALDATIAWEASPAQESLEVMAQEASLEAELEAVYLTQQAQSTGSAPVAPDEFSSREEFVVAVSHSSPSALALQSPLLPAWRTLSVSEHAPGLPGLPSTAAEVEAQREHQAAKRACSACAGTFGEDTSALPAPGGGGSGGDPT
Sequence of 3',5'-cyclic-AMP phosphodiesterase 4B (Q07343 whole entry): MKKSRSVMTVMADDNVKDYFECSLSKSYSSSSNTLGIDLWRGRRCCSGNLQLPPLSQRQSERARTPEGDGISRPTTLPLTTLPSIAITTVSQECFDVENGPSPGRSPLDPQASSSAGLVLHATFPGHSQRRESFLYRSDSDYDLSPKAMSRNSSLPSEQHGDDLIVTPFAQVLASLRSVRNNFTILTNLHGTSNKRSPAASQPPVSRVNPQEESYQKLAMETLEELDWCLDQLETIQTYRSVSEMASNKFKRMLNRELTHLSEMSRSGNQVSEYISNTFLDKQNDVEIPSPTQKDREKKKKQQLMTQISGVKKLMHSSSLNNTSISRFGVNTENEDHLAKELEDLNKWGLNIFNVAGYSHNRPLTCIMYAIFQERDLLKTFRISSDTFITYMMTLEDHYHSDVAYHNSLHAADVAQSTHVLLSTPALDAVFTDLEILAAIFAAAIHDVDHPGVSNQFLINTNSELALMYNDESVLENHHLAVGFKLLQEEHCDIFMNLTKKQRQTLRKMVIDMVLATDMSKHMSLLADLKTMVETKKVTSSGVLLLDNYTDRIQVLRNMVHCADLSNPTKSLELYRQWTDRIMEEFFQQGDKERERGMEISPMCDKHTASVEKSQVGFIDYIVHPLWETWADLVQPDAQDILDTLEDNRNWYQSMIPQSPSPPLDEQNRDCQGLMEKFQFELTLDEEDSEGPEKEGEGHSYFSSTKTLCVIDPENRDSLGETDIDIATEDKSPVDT

## COc1ccc(C(=O)N/N=C/c2ccc(Cl)cc2)cc1OC
Bos taurus [1]
  inhibition: 6.4%

## Clc1ncnc2ccccc12
[2]
  IC50: 0.231 µM
[3]
  IC50: 3.69 µM
[4]
  IC50: 0.162 µM
[5]
  IC50: 0.622 µM

## COc1ccc(/C=N/N(C)C(=O)c2ccc(O)cc2)cc1OC
[2]
  IC50: 0.047 µM
PBMC [6]
  EC50: 0.52 µM
PBMC [7]
  inhibition at 10 µM: 83%
[8]
  IC50: 11.8 µM
Mus musculus [9]
  inhibition in vivo at 100 µmol/kg: 65%
Mus musculus [10]
  inhibition in vivo at 100 µmol/kg: 60%
[3]
  IC50: 0.206 µM
Mus musculus [11]
  inhibition in vivo at 100 µmol/kg: 61%
[4]
  IC50: 0.064 µM
[5]
  IC50: 0.031 µM
Bos taurus [1]
  inhibition: 98.4%
Bos taurus [12]
  inhibition: 27.9%
Mus musculus [13]
  inhibition in vivo at 100 µmol/kg: 6%
Mus musculus [14]
  inhibition in vivo at 100 µmol/kg: 36%
Mus musculus [15]
  inhibition in vivo at 100 µmol/kg: 35%
[16]
  inhibition: 39.3%
Mus musculus [17]
  Activity: Non-toxic
[18]
  IC50: 0.05 µM
[19]
  IC50: 9.1 µM
Bos taurus [20]
  inhibition: 28.3%

## COc1ccc(/C=N/NC(=O)c2ccc(Cl)cc2)cc1OC
Bos taurus [1]
  inhibition: 7.5%

## COc1ccc(C2=NN(C)C(=O)c3ccccc3C2)cc1OC
PBMC [7]
  inhibition at 10 µM: 20%
Bos taurus [1]
  inhibition: 76.5%
[18]
  IC50: 7.3 µM

## COc1ccc(C(=O)N/N=C/c2c(C)nc3ccccn23)cc1OC
Bos taurus [1]
  inhibition: 7.7%

## COc1ccc(/C=N/N(C)C(=O)c2ccc(OC)c(OC)c2)cc1OC
PBMC [6]
  EC50: 1.18 µM
PBMC [7]
  inhibition at 10 µM: 92%
[8]
  IC50: 18.8 µM
Mus musculus [9]
  inhibition in vivo at 100 µmol/kg: 53%
Mus musculus [10]
  inhibition in vivo at 100 µmol/kg: 50%
Mus musculus [11]
  inhibition in vivo at 100 µmol/kg: 79%
Bos taurus [1]
  inhibition: 95.8%
Bos taurus [12]
  inhibition: 30.9%
Mus musculus [13]
  inhibition in vivo at 100 µmol/kg: 65%
Mus musculus [14]
  inhibition in vivo at 100 µmol/kg: 92%
Mus musculus [15]
  inhibition in vivo at 100 µmol/kg: 74%
[16]
  inhibition: 40.8%
[18]
  IC50: 0.3 µM
[19]
  IC50: 17.6 µM
Bos taurus [20]
  inhibition: 38.7%

## COc1ccc(/C=N/NC(=O)c2ccc(OC)c(OC)c2)cc1OC
Bos taurus [1]
  inhibition: 10.7%

## COc1ccc(C2=NNC(=O)c3ccccc3C2)cc1OC
PBMC [7]
  inhibition at 10 µM: 14%
Bos taurus [1]
  inhibition: 78.8%
[18]
  IC50: 5.2 µM

## COc1ccc(/C=N/NC(=O)c2c(C)nc3ccccn23)cc1OC
Bos taurus [1]
  inhibition: 41.5%

## COc1ccc(C(=O)N(C)/N=C/c2ccc(Cl)cc2)cc1OC
Bos taurus [1]
  inhibition: 40.4%

## COc1ccc(C(=O)N/N=C/c2ccc3c(c2)OCO3)cc1OC
Bos taurus [1]
  inhibition: 10.5%

## COc1ccc(C(=O)N/N=C/c2ccccc2)cc1OC
Bos taurus [1]
  inhibition: 5.8%

## COc1ccc([C@]2(C#N)CC[C@@H](C(=O)O)CC2)cc1OC1CCCC1 [CILOMILAST]
Mus musculus [21]
  inhibition in vivo at 3 mg/kg: 43%
Mus musculus [22]
  inhibition in vivo at 3 mg/kg: 93%
Mus musculus [23]
  inhibition in vivo at 3 mg/kg: 93%

## COc1ccc(/C=N/N(C)C(=O)c2ccc(OC)c(OC)c2)cc1
Bos taurus [1]
  inhibition: 45.8%

## COc1ccc(C(=O)N/N=C/c2ccc(O)cc2)cc1OC
Bos taurus [1]
  inhibition: 1.5%

## COc1ccc(/C=N/N(C)C(=O)c2ccc3c(c2)OCO3)cc1OC
PBMC [6]
  EC50: 0.54 µM
PBMC [7]
  inhibition at 10 µM: 90%
Mus musculus [9]
  inhibition in vivo at 100 µmol/kg: 62%
Mus musculus [10]
  inhibition in vivo at 100 µmol/kg: 67%
Mus musculus [11]
  inhibition in vivo at 100 µmol/kg: 64%
Bos taurus [1]
  inhibition: 96.3%
Bos taurus [12]
  inhibition: 5.1%
Mus musculus [13]
  inhibition in vivo at 100 µmol/kg: 92%
Mus musculus [14]
  inhibition in vivo at 100 µmol/kg: 56%
[24]
  inhibition: 0.6%
Mus musculus [15]
  inhibition in vivo at 100 µmol/kg: 80%
[16]
  inhibition: 4%
[18]
  IC50: 0.11 µM
Bos taurus [20]
  inhibition: 0%
Bos taurus [25]
  inhibition: 19.4%

## COc1ccc(C(=O)N(C)/N=C/c2ccccc2)cc1OC
Bos taurus [1]
  inhibition: 22.8%

## COc1ccc(/C=N/N(C)C(=O)c2ccc(Cl)cc2)cc1OC
PBMC [6]
  EC50: 1.03 µM
PBMC [7]
  inhibition at 10 µM: 88%
[8]
  IC50: 6.7 µM
Mus musculus [9]
  inhibition in vivo at 100 µmol/kg: 69%
Mus musculus [10]
  inhibition in vivo at 100 µmol/kg: 54%
Mus musculus [11]
  inhibition in vivo at 100 µmol/kg: 72%
Bos taurus [1]
  inhibition: 97%
Bos taurus [12]
  inhibition: 27.5%
Mus musculus [13]
  inhibition in vivo at 100 µmol/kg: 59%
Mus musculus [14]
  inhibition in vivo at 100 µmol/kg: 33%
[24]
  inhibition: 34%
Mus musculus [15]
  inhibition in vivo at 100 µmol/kg: 54%
[16]
  inhibition: 26.6%
[18]
  IC50: 0.15 µM
Bos taurus [20]
  inhibition: 17.7%

## COc1ccc(C(=O)N(C)/N=C/c2ccc(O)cc2)cc1OC
Bos taurus [1]
  inhibition: 27%

## COc1ccc(C(=O)N/N=C/c2ccc(OC)c(OC)c2)cc1
Bos taurus [1]
  inhibition: 9.7%

## COc1ccc(/C=N/NC(=O)c2ccc(O)cc2)cc1OC
Bos taurus [1]
  inhibition: 13.6%

## COc1ccc(/C=N/NC(=O)c2ccc3c(c2)OCO3)cc1OC
Bos taurus [1]
  inhibition: 16%

## COc1ccc(C(=O)N(C)/N=C/c2ccc3c(c2)OCO3)cc1OC
Bos taurus [1]
  inhibition: 19.8%

## COc1ccc(/C=N/N(C)C(=O)c2ccccc2)cc1OC
PBMC [6]
  EC50: 1.75 µM
PBMC [7]
  inhibition at 10 µM: 91%
[8]
  IC50: 19.6 µM
Mus musculus [9]
  inhibition in vivo at 100 µmol/kg: 73%
Mus musculus [10]
  inhibition in vivo at 100 µmol/kg: 68%
Mus musculus [11]
  inhibition in vivo at 100 µmol/kg: 51%
[5]
  IC50: 0.14 µM
Bos taurus [1]
  inhibition: 97.1%
Bos taurus [12]
  inhibition: 22.3%
Mus musculus [13]
  inhibition in vivo at 100 µmol/kg: 53%
Mus musculus [14]
  inhibition in vivo at 100 µmol/kg: 58%
[24]
  inhibition: 31.2%
Mus musculus [15]
  inhibition in vivo at 100 µmol/kg: 46%
[16]
  inhibition: 23.5%
Bos taurus [20]
  inhibition: 6%

## COc1ccc(/C=N/NC(=O)c2ccccc2)cc1OC
Bos taurus [1]
  inhibition: 13.1%

## COc1cccc(C(=O)N(C)/N=C/c2ccc(OC)c(OC)c2)c1
PBMC [6]
  EC50: 1.27 µM
PBMC [7]
  inhibition at 10 µM: 81%
[8]
  IC50: 4.5 µM
Mus musculus [9]
  inhibition in vivo at 100 µmol/kg: 73%
Mus musculus [10]
  inhibition in vivo at 100 µmol/kg: 77%
Mus musculus [11]
  inhibition in vivo at 100 µmol/kg: 69%
Bos taurus [1]
  inhibition: 98.1%
Bos taurus [12]
  inhibition: 29.1%
Mus musculus [13]
  inhibition in vivo at 100 µmol/kg: 38%
Mus musculus [14]
  inhibition in vivo at 100 µmol/kg: 70%
[24]
  inhibition: 39.5%
Mus musculus [15]
  inhibition in vivo at 100 µmol/kg: 75%
[16]
  inhibition: 40.4%
[18]
  IC50: 0.29 µM
Bos taurus [20]
  inhibition: 18.5%

## COc1ccc(/C=N/N(C)c2ncnc3ccccc23)cc1OC
PBMC [6]
  EC50: 1.3 µM
Mus musculus [9]
  inhibition in vivo at 100 µmol/kg: 47%
Mus musculus [10]
  inhibition in vivo at 100 µmol/kg: 49%
Mus musculus [11]
  inhibition in vivo at 100 µmol/kg: 66%
Bos taurus [1]
  inhibition: 98%
Mus musculus [13]
  inhibition in vivo at 100 µmol/kg: 86%
Mus musculus [14]
  inhibition in vivo at 100 µmol/kg: 82%
Mus musculus [15]
  inhibition in vivo at 100 µmol/kg: 70%
[18]
  IC50: 0.19 µM

## COc1ccc(-c2nn(C(=O)c3ccccc3)c3ccccc23)cc1OC
Bos taurus [1]
  inhibition: 81.2%
[18]
  IC50: 4.1 µM

## COc1ccc(/C=N/NC(=O)c2ccc(OC)c(OC)c2)cc1
Bos taurus [1]
  inhibition: 6.6%

## COc1ccc(/C=N/N(C)C(=O)c2c(C)nc3ccccn23)cc1OC
Bos taurus [1]
  inhibition: 45.9%
